Data reported in ChEMBL document CHEMBL1135727, “Selective antagonists at group I metabotropic glutamate receptors: synthesis and molecular pharmacology of 4-aryl-3-isoxazolol amino acids” (J Med Chem, 2002).

Assays:
[1] = molecular target: Metabotropic glutamate receptor 5 (Rattus norvegicus, UniProt P31424); assay: The compound was tested for the receptor binding affinity at Metabotropic glutamate receptor 5 using established second messenger assay systems.
How it was run: (§1)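 Receptors were expressed in CHO cells: mGluR1α, mGluR2, mGluR4a and mGluR5a. Functional read-outs were PI hydrolysis (1.8 × 10^6 cells seeded 2 days before) or cyclic AMP formation (1.0 × 10^6 cells seeded 2 days before). Agonist and antagonist activity was tested at 1 mM unless stated otherwise. Ki was derived from IC50 via the Cheng–Prusoff equation.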

[2] = molecular target: Metabotropic glutamate receptor 4 (Rattus norvegicus, UniProt P31423); assay: The compound was tested for the receptor binding affinity at Metabotropic glutamate receptor 4 using established second messenger assay systems.; how it was run: as §1
Glutamate NMDA receptor = assay: Concentration which causes 50% reduction in receptor binding affinity against N-methyl-D-aspartate glutamate receptor (NMDA) using [3H]CPP; assay type: protein-complex assay
Rattus norvegicus [3] = organism: Rattus norvegicus; assay: Electropharmacology measured as antagonist effects in the rat cortical wedge model; assay type: functional
[4] = molecular target: T1, Glutamate receptor ionotropic, AMPA (Rattus norvegicus, UniProt P19490+P19491+P19492+P19493); assay: Concentration which causes 50% reduction in receptor binding affinity against Ionotropic glutamate receptor AMPA using [3H]AMPA; assay type: protein-complex assay
[5] = molecular target: Metabotropic glutamate receptor 2 (Rattus norvegicus, UniProt P31421); assay: The compound was tested for the receptor binding affinity at Metabotropic glutamate receptor 2 using established second messenger assay systems.; how it was run: as §1
Metabotropic glutamate receptor 2, sequence (P31421 whole entry): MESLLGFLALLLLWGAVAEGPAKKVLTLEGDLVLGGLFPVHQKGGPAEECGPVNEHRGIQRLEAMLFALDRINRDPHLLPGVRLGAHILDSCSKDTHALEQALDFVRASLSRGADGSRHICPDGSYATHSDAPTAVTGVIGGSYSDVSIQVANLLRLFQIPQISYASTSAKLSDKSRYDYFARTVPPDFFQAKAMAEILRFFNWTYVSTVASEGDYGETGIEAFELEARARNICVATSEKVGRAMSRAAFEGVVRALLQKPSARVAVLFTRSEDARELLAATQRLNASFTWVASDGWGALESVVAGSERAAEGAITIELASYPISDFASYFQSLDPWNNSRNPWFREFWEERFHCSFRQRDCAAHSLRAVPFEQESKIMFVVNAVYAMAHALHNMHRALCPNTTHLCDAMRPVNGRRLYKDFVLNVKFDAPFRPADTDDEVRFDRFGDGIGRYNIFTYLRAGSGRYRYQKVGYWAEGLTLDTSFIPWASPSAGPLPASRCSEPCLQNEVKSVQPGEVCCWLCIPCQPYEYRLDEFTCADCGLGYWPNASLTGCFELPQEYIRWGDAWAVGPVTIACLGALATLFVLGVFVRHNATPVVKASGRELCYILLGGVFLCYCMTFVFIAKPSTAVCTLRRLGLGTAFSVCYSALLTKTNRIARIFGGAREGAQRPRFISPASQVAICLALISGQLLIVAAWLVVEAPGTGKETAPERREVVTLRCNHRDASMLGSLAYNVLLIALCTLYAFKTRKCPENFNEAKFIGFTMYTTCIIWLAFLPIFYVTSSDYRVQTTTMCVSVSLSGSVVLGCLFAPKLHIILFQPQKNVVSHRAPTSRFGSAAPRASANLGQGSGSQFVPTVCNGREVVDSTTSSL

[6] = molecular target: Metabotropic glutamate receptor 1 (Rattus norvegicus, UniProt P23385); assay: The compound was tested for the receptor binding affinity at Metabotropic glutamate receptor 1 using established second messenger assay systems.; how it was run: as §1
Metabotropic glutamate receptor 1, sequence (P23385 whole entry): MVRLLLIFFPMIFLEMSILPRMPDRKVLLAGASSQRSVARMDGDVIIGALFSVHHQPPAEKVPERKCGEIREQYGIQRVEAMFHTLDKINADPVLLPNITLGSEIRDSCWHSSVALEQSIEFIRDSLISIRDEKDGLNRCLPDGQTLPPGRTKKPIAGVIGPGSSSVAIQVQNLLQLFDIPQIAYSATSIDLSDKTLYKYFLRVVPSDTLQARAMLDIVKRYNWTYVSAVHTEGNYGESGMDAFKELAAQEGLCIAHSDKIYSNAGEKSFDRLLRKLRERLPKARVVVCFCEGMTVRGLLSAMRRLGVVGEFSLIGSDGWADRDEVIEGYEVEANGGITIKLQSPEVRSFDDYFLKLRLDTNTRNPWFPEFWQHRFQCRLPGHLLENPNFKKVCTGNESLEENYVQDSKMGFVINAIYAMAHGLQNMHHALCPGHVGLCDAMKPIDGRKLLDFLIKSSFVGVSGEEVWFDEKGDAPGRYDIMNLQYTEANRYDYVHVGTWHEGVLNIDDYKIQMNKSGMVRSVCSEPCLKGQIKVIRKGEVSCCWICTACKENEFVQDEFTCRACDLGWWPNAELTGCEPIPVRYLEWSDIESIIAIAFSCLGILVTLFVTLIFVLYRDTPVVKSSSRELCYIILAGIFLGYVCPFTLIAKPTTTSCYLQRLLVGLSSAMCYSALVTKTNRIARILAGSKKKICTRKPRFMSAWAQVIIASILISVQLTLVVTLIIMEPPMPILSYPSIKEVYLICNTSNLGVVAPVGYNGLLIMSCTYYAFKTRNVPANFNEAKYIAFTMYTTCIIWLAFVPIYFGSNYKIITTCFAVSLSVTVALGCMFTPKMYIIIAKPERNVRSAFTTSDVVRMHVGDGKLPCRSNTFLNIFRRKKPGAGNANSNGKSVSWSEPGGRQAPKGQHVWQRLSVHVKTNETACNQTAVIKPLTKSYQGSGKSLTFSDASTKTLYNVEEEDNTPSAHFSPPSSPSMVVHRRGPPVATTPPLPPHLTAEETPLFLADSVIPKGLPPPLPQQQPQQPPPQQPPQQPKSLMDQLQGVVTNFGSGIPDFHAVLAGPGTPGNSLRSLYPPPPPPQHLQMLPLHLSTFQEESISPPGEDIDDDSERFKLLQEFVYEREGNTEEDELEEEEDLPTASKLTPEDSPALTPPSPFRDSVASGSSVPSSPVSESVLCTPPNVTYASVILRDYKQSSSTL

[7] = molecular target: Glutamate receptor ionotropic, kainate 1 (Rattus norvegicus, UniProt P22756); assay: Concentration which causes 50% reduction in receptor binding affinity against Ionotropic glutamate receptor ionotropic kainate using [3H]-kainic acid
Glutamate receptor ionotropic, kainate 1, sequence (P22756 whole entry): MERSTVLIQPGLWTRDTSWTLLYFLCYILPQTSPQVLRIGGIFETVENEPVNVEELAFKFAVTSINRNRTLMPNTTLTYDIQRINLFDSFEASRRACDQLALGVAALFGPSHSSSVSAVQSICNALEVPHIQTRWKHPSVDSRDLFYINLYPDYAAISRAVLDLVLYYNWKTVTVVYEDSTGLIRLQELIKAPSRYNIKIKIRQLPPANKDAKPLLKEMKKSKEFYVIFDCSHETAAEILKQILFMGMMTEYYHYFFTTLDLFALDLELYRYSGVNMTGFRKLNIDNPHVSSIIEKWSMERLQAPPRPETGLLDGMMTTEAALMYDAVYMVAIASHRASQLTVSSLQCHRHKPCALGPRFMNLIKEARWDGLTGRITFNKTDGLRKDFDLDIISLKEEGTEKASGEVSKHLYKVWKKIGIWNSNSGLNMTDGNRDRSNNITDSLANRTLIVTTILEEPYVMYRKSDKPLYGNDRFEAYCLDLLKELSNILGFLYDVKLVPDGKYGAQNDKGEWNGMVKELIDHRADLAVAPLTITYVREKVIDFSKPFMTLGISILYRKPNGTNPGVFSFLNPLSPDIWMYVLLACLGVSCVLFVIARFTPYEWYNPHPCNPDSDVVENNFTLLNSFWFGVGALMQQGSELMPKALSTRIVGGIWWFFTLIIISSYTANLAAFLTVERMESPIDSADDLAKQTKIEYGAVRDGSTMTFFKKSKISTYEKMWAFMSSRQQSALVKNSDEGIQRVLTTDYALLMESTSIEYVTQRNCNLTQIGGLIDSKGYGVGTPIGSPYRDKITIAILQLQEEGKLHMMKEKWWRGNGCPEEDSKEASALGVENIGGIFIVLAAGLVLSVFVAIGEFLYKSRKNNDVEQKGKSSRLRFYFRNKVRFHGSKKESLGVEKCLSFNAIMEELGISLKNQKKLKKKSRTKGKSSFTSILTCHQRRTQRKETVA

Rattus norvegicus [8] = organism: Rattus norvegicus; assay: Electropharmacology measured as agonist effects in the rat cortical wedge model; assay type: functional
[9] = molecular target: T1, Glutamate receptor ionotropic, AMPA; assay: Concentration which causes 50% reduction in receptor binding affinity against Ionotropic glutamate receptor AMPA using [3H]AMPA

Metabotropic glutamate receptor 5, sequence (P31424 whole entry): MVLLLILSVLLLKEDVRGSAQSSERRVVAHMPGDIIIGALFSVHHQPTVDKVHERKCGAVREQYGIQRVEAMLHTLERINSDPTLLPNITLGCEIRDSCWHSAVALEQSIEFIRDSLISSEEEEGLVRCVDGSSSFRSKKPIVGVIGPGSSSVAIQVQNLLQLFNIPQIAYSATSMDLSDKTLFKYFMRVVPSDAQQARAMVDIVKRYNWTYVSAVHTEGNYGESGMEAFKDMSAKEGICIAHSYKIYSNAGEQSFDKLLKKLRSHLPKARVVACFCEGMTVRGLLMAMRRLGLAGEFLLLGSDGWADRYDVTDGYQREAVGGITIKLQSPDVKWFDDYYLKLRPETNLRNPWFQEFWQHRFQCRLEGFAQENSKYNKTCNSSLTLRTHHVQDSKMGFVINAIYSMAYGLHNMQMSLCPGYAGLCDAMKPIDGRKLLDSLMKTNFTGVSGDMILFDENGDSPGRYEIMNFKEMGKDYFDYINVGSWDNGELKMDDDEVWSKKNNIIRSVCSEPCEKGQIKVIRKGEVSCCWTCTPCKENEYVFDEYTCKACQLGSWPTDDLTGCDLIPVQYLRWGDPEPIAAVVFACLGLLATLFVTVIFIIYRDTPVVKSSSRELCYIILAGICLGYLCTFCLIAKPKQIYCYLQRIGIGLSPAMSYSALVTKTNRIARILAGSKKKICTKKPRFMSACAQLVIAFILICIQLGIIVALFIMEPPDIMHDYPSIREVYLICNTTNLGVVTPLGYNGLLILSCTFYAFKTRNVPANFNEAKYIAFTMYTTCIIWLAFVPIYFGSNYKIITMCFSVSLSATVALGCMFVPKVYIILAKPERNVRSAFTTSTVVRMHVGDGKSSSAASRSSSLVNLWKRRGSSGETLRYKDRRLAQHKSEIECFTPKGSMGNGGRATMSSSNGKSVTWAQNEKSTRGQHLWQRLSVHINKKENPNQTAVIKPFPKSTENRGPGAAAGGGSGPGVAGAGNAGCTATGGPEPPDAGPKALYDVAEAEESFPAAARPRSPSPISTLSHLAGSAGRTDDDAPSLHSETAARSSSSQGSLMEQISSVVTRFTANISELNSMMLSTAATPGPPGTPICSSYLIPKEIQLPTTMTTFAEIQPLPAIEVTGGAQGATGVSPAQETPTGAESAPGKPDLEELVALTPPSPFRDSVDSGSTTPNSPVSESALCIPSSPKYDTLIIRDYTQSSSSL

Row | Compound | Ki [1] [µM] | Ki [2] [mM] | IC50 (Glutamate NMDA receptor) [µM] | IC50 (Rattus norvegicus [3]) [mM] | IC50 [4] [µM] | Ki [5] [mM] | Ki [6] [µM] | IC50 [7] [µM] | EC50 (Rattus norvegicus [8]) [µM] | IC50 [9] [µM]
1 | N[C@@H](Cc1o[nH]c(=O)c1CCc1ccccc1)C(=O)O | 70 | > 1 | > 100 | > 1 | > 100 | > 1 | 92 | > 100 | – | –
2 | N[C@@H](Cc1onc(O)c1-c1ccc(O)cc1)C(=O)O | 65 | > 1 | 20 | ~1 | > 100 | > 1 | 71 | > 100 | – | –
3 | N[C@@H](Cc1onc(O)c1-c1ccccc1O)C(=O)O | 45 | > 1 | > 100 | – | > 100 | > 1 | 125 | > 100 | > 1000 | –
4 | N[C@@H](Cc1o[nH]c(=O)c1-c1cccc2ccccc12)C(=O)O | 62 | > 1 | > 100 | ~1 | – | > 1 | 119 | > 100 | – | > 100
5 | N[C@@H](Cc1cc(=O)[nH]o1)C(=O)O | 490 | > 1 | > 100 | – | – | > 1 | 250 | > 100 | – | –
6 | N[C@@H](Cc1onc(O)c1-c1ccc2ccccc2c1)C(=O)O | 53 | > 1 | 14 | 0.715 | > 100 | > 1 | 249 | > 100 | – | –
7 | N[C@@H](Cc1onc(O)c1-c1cccc(O)c1)C(=O)O | – | > 1 | 42 | – | 62 | > 1 | 226 | > 100 | 990 | –
8 | N[C@@H](Cc1onc(O)c1-c1ccccc1)C(=O)O | – | > 1 | > 100 | – | > 100 | > 1 | 160 | > 100 | 590 | –
9 | N[C@@H](Cc1o[nH]c(=O)c1-c1ccccn1)C(=O)O | 224 | > 1 | > 100 | – | 1.3 | > 1 | 396 | > 100 | 23 | –
